Assay outcomes as filed in PubChem.
STAT3 inh = reduces IL-6 driven STAT3 reporter signal; 190,000 compounds, 0.89% hits; inhibition, % at 5.5 µM; AID 862; U3A cells, IL-6 STAT3-luciferase reporter, luminescence; host cell line lacks STAT1;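 active = inhibition above the mean inhibition across all screened compounds plus 3 SD, cut at about 44% in these data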
STAT3 activator = STAT3 signaling activation | activation (% of control), % at 5.6 µM | 190,000 compounds, 0.91% hits | U3A cells, IL-6 STAT3-luciferase reporter, luminescence; 100% = signal with IL-6 EC80 alone | AID 871;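 active = activation above the screen-wide mean of compound activation plus 3 SD, cut at about 130% in these data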
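Material: human STAT1-deficient U3A cells with stable STAT3-luciferase reporter / Probe or stimulus: IL-6 stimulus at 33 ng/mL final / Schedule: 1 h compound pre-exposure, 6 h IL-6 stimulation, 37 °C / Technique: luminescence / Read-out basis: percent of IL-6-only median luminescence / Control set: IL-6-only high control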
STAT1 inh = STAT1 signaling inhibition; NIH 3T3 STAT1-luciferase reporter, IFN-gamma, luminescence; inhibition, % at 5.5 µM; 200,000 compounds, 0.35% hits; AID 920;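 active = inhibition above a set limit, the mean inhibition across all tested compounds plus 3 SD, cut at about 34% in these data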
STAT1 activator = increases IFN-gamma driven STAT1 reporter signal. 200,000 compounds, 2.6% hits. NIH 3T3 STAT1-luciferase reporter, luminescence; 100% = IFN-gamma alone, no compound. activation (% of control), % at 5.5 µM;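 active = activation above the screen-wide mean activation plus 3 SD, cut at about 130% in these data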
Of the large screens only hits and unclear results are named; the others gave an inactive call. An excerpt weighted towards active compounds, which were near 4.3% of everything screened.

Cc1ccc(-c2cc3cccc[n+]3cc2-c2ccc(C)cc2)cc1	STAT3 inh 61, STAT1 inh 36
COc1ccc2[nH]c3c(N4CC(C)OC(C)C4)ncnc3c2c1 (centres undefined)	none
NNc1nc2ccc(F)cc2s1	STAT1 activator 149.9
Cc1nc(CSc2ccc(Cl)cc2)cc(NCc2ccccc2)n1	none
CCSc1ncc(/C=N/Nc2ccccc2)n1C	none
C/C(=N\N=C\c1ccccc1F)c1nnn(-c2nonc2N)c1C	STAT1 activator 142.0
COc1cccc(N/C(C)=C/C(=O)c2ccc(Br)cc2)c1	none
COc1ccc(Br)cc1CSC(=N)N	none
Cc1ccn2c(C(=O)c3ccc(Cl)cc3)cnc2c1	STAT1 activator 146
CCN(CC)CCOC(=O)c1ccc(NC(=O)/C=C/c2cccs2)cc1	none
O=C(N/N=C/c1ccccn1)c1ccc(Br)cc1	STAT1 activator 134
O=C(CCCN1C(=O)CCC1=O)Nc1ccc2c(c1)OCO2	none
C/C(=N/OCO/N=C(/C)c1ccc(F)cc1)c1ccc(F)cc1	none
N/C(=N\OC(=O)c1ccccc1Cl)c1ccccc1	none
O=C(Nc1nnc(-c2ccccc2F)s1)C1CCCO1 (centres undefined)	STAT1 activator 141.4
O=C(COc1ccc2c(c1)OCO2)Nc1ccccc1C(F)(F)F	none
Cc1cc(C)nc(N/N=C/c2cccc(Cl)c2)n1	none
COc1ccc(C(=O)CSc2nnc(CC(=O)Nc3ccccc3OC)n2C)cc1	none
CCCc1nn(C)c(C(=O)Nc2ccc(C)c(C)c2)c1Cl	STAT1 activator 130
CCN(CC(=O)NCc1ccc(Cl)cc1)S(=O)(=O)c1ccc(NC(C)=O)cc1	none
NNc1nc2ccc(Cl)cc2s1	none
Cc1sc(C(=O)Nc2ccc3ccccc3c2)cc1CC(=O)O	none
O=c1[nH]c2ccccc2nc1C(F)(F)C(F)F	STAT1 activator 137.5
Cc1ccc(-c2cc(C(=O)N3CCCc4ccccc43)no2)cc1	STAT1 activator 137.2
O=C(Nc1ccc(Cl)cc1)NC1CCCCC1	STAT1 activator 138.3
O=c1cc(-c2ccc(F)cc2)oc2ccccc12	STAT1 activator 133.0
COC(=O)c1ccc(N=Nc2ccccc2)cc1	STAT1 activator 132
COc1ccc(/C=C/c2nc3ccccc3n2C)cc1	STAT3 inh 102, STAT1 inh 94
CCOc1ccc(NC(=O)Cc2ccccc2)c([N+](=O)[O-])c1	none
COc1cc(/C(C)=N/NC(=O)CSc2nncn2C)ccc1OCc1ccccc1Cl	STAT1 activator 129
CCN(CC)c1nc(-c2ccccn2)nc(-c2ccccc2)c1C#N	none
Clc1cccc(/C=N/Nc2nc(Cl)nc3ccccc23)c1	STAT1 activator 145
COc1ccccc1Nc1ccc(C(=O)NCc2cccs2)cn1	none
Clc1ccc(SCc2cc(-c3ccccc3)on2)cc1	none
O=[N+]([O-])c1ccc2c(c1)ncn2-c1ccccc1	none
O=C(CSCc1cccc(Cl)c1)N1CCN(Cc2ccc3c(c2)OCO3)CC1	none
CNc1cc(CSc2ccc(Cl)cc2)nc(C)n1	STAT1 activator 135
O=C(NCCCn1ccnc1)c1ccc(N2CCCCC2)c([N+](=O)[O-])c1	none
FC(F)(F)c1ccc(NC(=S)NCc2ccccc2)cc1	none
O=C(Nc1cccc(-c2cn3c(n2)SCC3)c1)c1ccc2ccccc2n1	STAT1 activator 135
O=C(Nc1ccccc1C(=O)O)c1ccc(Cl)c(S(=O)(=O)N2CCOCC2)c1	STAT1 inh 51.3
O=C(CSc1nc(-c2ccccc2)ns1)N1CCOCC1	STAT1 activator 142
COc1cc(CNCc2ccccc2)c(Br)cc1OC1CCCC1	none
CSc1nc(-c2ccc(F)cc2)cc(=O)[nH]1	none
COc1n[nH]c(C(=O)Nc2nc3ccccc3s2)c1[N+](=O)[O-]	STAT1 activator 134.5
Cc1ccc(C2=N/C(=C/N3CCOCC3)C(=O)O2)cc1	STAT1 activator 129
Cc1cc(C(=O)CSc2nnnn2-c2ccccc2)c(C)n1CC1CCCO1 (centres undefined)	STAT1 activator 139
Cc1ccc(Nc2nc(N)c([N+](=O)[O-])c(NCc3ccco3)n2)cc1C	STAT1 activator 139
O=C(Nc1nc(-c2ccc(Cl)cc2Cl)cs1)c1ccc(OCC2CCCO2)cc1 (centres undefined)	none
Clc1ccc(-c2nnc(CCc3ccccc3)o2)c(Cl)c1	STAT1 activator 137
Cn1c(SCC(=O)Nc2ncc(C(F)(F)F)cc2Cl)nnc1-c1ccc(Cl)cc1	none
Clc1ccc(-c2cc(CSc3ccccc3)on2)cc1	STAT1 activator 136
COc1ccc(-c2csc(NCc3ccco3)n2)cc1	STAT1 activator 135
CCOC(=O)CSc1nc2cc(C)cc(C)c2cc1C#N	none
COc1cccc(N2CCN(C(=O)c3ccc4nc(N5CCCCC5)sc4c3)CC2)c1	STAT1 activator 136.0
O=C(N/N=C/c1ccccn1)c1ccc([N+](=O)[O-])cc1	STAT1 activator 133
COc1cc(C(=O)Nc2ccc(S(=O)(=O)N3CCOCC3)cc2)c([N+](=O)[O-])cc1OC	none
O=C(NCc1ccco1)c1ccc2ccccc2c1	STAT1 activator 134
S=C(Nc1ccc2nsnc2c1)N1CCCCC1	STAT1 activator 132.2
O=C(NCCc1cccc(Cl)c1)c1cccs1	none
Cc1cc(C(=O)CSc2nc3ccccc3c(=O)[nH]2)c(C)n1CC1CCCO1 (centres undefined)	none
CC(Oc1ccc(Cl)cc1Cl)c1nc(-c2ccc(NC(=O)c3ccccn3)cc2)no1 (centres undefined)	STAT1 activator 128.7
CC(=O)Nc1cc2nn(-c3ccccc3)nc2cc1Cl	STAT1 activator 131
Cn1c(-c2ccc(Br)o2)nc2ccccc21	STAT1 activator 140
COc1cccc(-c2nnn(CC(C)=O)n2)c1	STAT1 activator 134
Cc1cc2cc(C=O)c(Cl)nc2cc1C	none
COc1ccc(-c2csc(NC(=O)c3ccccc3C(=O)O)n2)cc1	none
Cc1c(NC(=O)C(C)OC(=O)/C=C/c2ccc3c(c2)OCO3)c(=O)n(-c2ccccc2)n1C (centres undefined)	none
O=c1c(C=NCc2cccnc2)c(C(F)(F)F)[nH]n1-c1nc2ccccc2s1	STAT3 inh 56, STAT1 inh 38
Cc1cccc2nc(CSc3ccc(Cl)cc3)cn12	STAT1 activator 132
Fc1ccc(-c2nnc(CSc3nnc4ccccn34)o2)cc1	none
Cn1nc(C(F)(F)F)c(CO)c1Sc1ccc(F)cc1	none
CCOC(=O)N=Nc1c2ccccc2c2nc3no[nH]c3nc12	STAT3 inh 68, STAT1 inh 89
c1ccc(C2Oc3ccccc3C3CC(c4cccs4)=NN32)cc1 (centres undefined)	none
O=C1CCCN1c1ccc(S(=O)(=O)N2CCN(c3ccccc3)CC2)cc1	none
COc1ccc(-c2csc(Nc3ccc(C)cn3)n2)cc1OC	none
Cn1c(-c2ccc(Br)o2)nc2cc(Br)ccc21	STAT1 activator 138
c1ccc(Cc2cc(-c3ccccc3)on2)cc1	STAT1 activator 132
Cc1cccc(C)c1OCCNC(=O)OCc1ccccc1	none
